Published values of several laboratories.
Compare with care: the assays were run in different laboratories.
Target: Serine/threonine-protein kinase MRCK alpha (CDC42BPA, Homo sapiens, UniProt Q5VT25)

Structure (SMILES)	effect on	method	tested at	remaining binding [%]
CN(CCCC(F)(F)F)c1nccc(-c2cnn3ncccc23)n1	binding		1 µM	100
C=CC(=O)N1CCC(C(=O)NCC(=O)N2CCN(c3nc(-c4cnc(N)nc4C(F)F)nc(N4CCOCC4)n3)CC2)CC1	binding	competition with immobilised ligand	1 µM	100
O=C(NCc1ncc(C(F)(F)F)cc1Cl)c1ccc2c(c1)C1(CCS(=O)(=O)CC1)[C@@H](C1CC1)N2S(=O)(=O)c1ccc(F)cc1	cell-free assay	competition with immobilised ligand	1 µM	100
c1cnn2ncc(-c3ccnc(N4CCC45COC5)n3)c2c1	binding		1 µM	100
Cc1cnc(Nc2ccc(C(=O)N3CCC(N4CCCC4)CC3)cc2)nc1-c1cc2ccccc2s1	binding	competition with immobilised ligand	1 µM	10
COc1cnc(Nc2cccc(S(N)(=O)=O)c2)nc1N1CCN(c2ccccc2)C(=O)C1	binding	competition with immobilised ligand	1 µM	100
Cc1cnn2ncc(-c3ccnc(N(C)C)n3)c2c1	binding		1 µM	87
C[C@@]1(Cc2ccc(C#N)cc2)C(=O)N(c2cc(Cl)cc(Cl)c2)c2ncc(C(=O)NC3(c4nc(C5CCC5)no4)CC3)n21	cell-free assay	competition with immobilised ligand	1 µM	100
N[C@@H]1CCN(c2nccc(-c3cnn4ncccc34)n2)C1	binding		1 µM	100
Nc1ncc2c(n1)-c1c([nH]c3ccc(C#CC4CC4)cc13)CCCC2	binding	competition with immobilised ligand	1 µM	88
CNC(=O)[C@@H]1CC[C@@H](n2c(-c3ccc4cnccc4c3)nc3ccc(C(=O)NCc4cccc(C(N)=O)c4)cc32)C1	binding	competition with immobilised ligand	1 µM	100
O=C(NCCCN1CCOCC1)c1ccc(Nc2ncc(Cl)c(-c3ccc(Cl)s3)n2)cc1	binding	competition with immobilised ligand	1 µM	100
CS(=O)(=O)N1CCCC(NC(=O)[C@H](CCC2CCCCC2)NC(=O)c2ccc(CNc3ncnc4c3nnn4-c3ccccc3)cc2)C1 (stereo partly shown)	cell-free assay	competition with immobilised ligand	0.1 µM	100
CN(C)c1nccc(-c2cnc3ncccn23)n1	binding		1 µM	83
Cc1noc([C@H]2C[C@@H](c3ccc(C(F)(F)F)cc3)CN(C(=O)N3CCS(=O)(=O)C3)C2)n1	cell-free assay	competition with immobilised ligand	1 µM	100
O=C(c1ccc(Nc2nccc(-c3cc4ccccc4s3)n2)cc1)N1CCC(N2CCCC2)CC1	binding	competition with immobilised ligand	1 µM	65
CCC(=N\O)/C(C)=C/c1ccc(F)cc1	cell-free assay	competition with immobilised ligand	1 µM	100
C[C@H]1CCN(c2nccc(-c3cnn4ncccc34)n2)C1	binding		1 µM	98
Cc1cc(NC(=O)c2cccc(S(F)(F)(F)(F)F)c2)cc(-n2ccn3nc(-c4cccnc4)cc23)c1	cell-free assay	competition with immobilised ligand	1 µM	88.5
O=C(Nc1c[nH]nc1C(=O)NC1CCNCC1)c1cc(F)cc(F)c1	binding	competition with immobilised ligand	1 µM	95
NS(=O)(=O)c1cc(NC(=O)Cc2ccccc2)ccc1Oc1cccc(Cl)c1	cell-free assay	competition with immobilised ligand	1 µM	91
FC(F)(F)Oc1cccc(-c2cnc3ccc(-c4ccncc4)nn23)c1	cell-free assay	competition with immobilised ligand	5 µM	69
